In article PMC9015489 (Chemmedchem, 2022):

Key:
[1] = tested on: NRF2‐ARE pathway; experiment: AREc32 luciferase reporter gene assay; type: cell-based; conditions: for ARE specificity ratio, SR: SR = IC10/ECIR1.5, AREc32 cells, 24 h exposure
Summary of the method: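 AREc32 cells in DMEM+GlutaMAX with 10% FBS and pen/strep, 2650/well, attached 24 h at 37 °C, 5% CO2. Test compound (1×10−15 to 1×10−2 M) for 24 h; tert‐butylhydroquinone as positive control. Luciferase read after PBS washes and Tris/Triton lysis. IR = signal/mean unexposed; ECIR1.5 by linear fit for IR<4. Imaged confluency versus unexposed cells gave IC10 from the linear range.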

[2] = molecular target: human adenosine A2A receptors (Homo sapiens, UniProt P29274); experiment: Radioligand competition binding assay with [3H]CGS-21680
human adenosine A2A receptors, sequence (P29274 whole entry): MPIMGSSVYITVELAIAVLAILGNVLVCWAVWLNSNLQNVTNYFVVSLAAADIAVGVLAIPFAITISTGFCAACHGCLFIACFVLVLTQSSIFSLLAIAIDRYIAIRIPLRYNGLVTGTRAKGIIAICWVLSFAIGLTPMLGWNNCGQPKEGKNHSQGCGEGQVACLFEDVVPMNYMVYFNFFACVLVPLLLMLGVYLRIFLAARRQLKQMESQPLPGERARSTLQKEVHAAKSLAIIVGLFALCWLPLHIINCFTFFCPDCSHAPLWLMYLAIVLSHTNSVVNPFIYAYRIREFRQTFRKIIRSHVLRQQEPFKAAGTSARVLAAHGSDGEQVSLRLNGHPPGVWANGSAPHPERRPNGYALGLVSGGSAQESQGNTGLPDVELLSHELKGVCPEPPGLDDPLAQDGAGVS
Summary of the method: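 Membranes from CHO-S cells recombinantly expressing the human adenosine A2A receptor. Competition with the A2A-selective agonist radioligand [3H]CGS-21680. Test compound run at concentrations from 10 nM to 100 μM. Read-out is % inhibition of radioligand binding, with Ki estimated; n=3.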

[3] = tested on: Vero‐E6 cells
[4] = molecular target: human serum albumin (Homo sapiens, UniProt P02768); experiment: Plasma protein binding estimated by an HPLC-based method; type: in vitro ADME
human serum albumin, sequence (P02768 25-609): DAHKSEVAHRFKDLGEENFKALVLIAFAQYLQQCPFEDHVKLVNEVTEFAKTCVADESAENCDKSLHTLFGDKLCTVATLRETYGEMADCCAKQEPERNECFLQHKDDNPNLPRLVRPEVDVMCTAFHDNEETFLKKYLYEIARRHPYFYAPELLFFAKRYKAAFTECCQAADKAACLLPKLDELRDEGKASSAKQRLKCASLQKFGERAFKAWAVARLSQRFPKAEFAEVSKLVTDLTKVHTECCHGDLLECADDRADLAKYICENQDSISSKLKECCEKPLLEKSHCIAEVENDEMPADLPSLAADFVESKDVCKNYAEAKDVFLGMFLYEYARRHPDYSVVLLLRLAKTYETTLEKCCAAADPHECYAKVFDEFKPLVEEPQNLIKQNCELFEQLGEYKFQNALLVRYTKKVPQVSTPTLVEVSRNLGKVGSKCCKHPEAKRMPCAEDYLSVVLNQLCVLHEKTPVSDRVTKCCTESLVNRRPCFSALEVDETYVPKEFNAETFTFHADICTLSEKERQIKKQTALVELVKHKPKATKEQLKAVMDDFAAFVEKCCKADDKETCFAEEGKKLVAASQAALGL

[5] = Experimental distribution coefficient logD7.4; type: physicochemical; conditions: pH 7.4
[6] = tested on: SARS‐CoV‐2 (B.3 strain); experiment: Vero-E6 SARS-CoV-2 plaque reduction assay; type: cell-based
[7] = read-out: % inhibition of radioligand binding

C=C1CC[C@@H]2[C@](C)(CO)[C@H](O)CC[C@@]2(C)[C@@H]1C/C=C1/C(=O)OC[C@H]1O [Compound 1, Andrographolide]
ARE specificity ratio, SR [1]: 19.4
Ki [2]: > 100 µM
inhibition at 10 µM [2, 7]: 7%
inhibition at 100 µM [2, 7]: 33%
Effect on Vero-E6 cell proliferation (crystal violet staining) ([3]; at 10 μM): inhibited cell proliferation
Toxicity on attached Vero-E6 cells ([3]; at any concentration (0.5-10 μM)): did not show toxicity

CC(C)(C)c1cc(O)ccc1O [Tert‐butylhydroquinone, reference compound]
ECIR1.5 ([1]; effect concentration causing an induction ratio (IR) of 1.5, linear model, 24 h): 3.4 ± 0.2 µM

C=C1CCC2[C@](C)(C(=O)NCCc3ccccc3)[C@H](O)CC[C@@]2(C)[C@@H]1C/C=C1/C(=O)OC[C@H]1O (stereo partly drawn) [16 b, (1S,2R,4aS,5R)‐2‐Hydroxy‐5‐[(2E)‐2‐[(4S)‐4‐hydroxy‐2‐oxo‐tetrahydrofuran‐3‐ylidene]ethyl]‐1,4 a‐dimethyl‐6‐methylene‐N‐(2‐phenylethyl)decalin‐1‐carboxamide]
fraction unbound [4]: 0.62
ARE specificity ratio, SR [1]: 10.8
chromatographic logD [5]: 2.5

C=C1CCC2[C@](C)(C(=O)NCCC)[C@H](O)CC[C@@]2(C)[C@@H]1C/C=C1/C(=O)OC[C@H]1O (stereo partly drawn) [16 a, (1S,2R,4aS,5R)‐2‐Hydroxy‐5‐[(2E)‐2‐[(4S)‐4‐hydroxy‐2‐oxo‐tetrahydrofuran‐3‐ylidene]ethyl]‐1,4 a‐dimethyl‐6‐methylene‐N‐propyl‐decalin‐1‐carboxamide]
fraction unbound [4]: 0.17
ARE specificity ratio, SR [1]: 35.6
chromatographic logD [5]: 1.9

C=C1CCC2[C@](C)(C(=O)NCCOCCOCCOCCOC)[C@H](O)CC[C@@]2(C)[C@@H]1C/C=C1/C(=O)OC[C@H]1O (stereo partly drawn) [16 c, (1S,2R,4aS,5R)‐2‐Hydroxy‐5‐[(2E)‐2‐[(4S)‐4‐hydroxy‐2‐oxo‐tetrahydrofuran‐3‐ylidene]ethyl]‐N‐[2‐[2‐[2‐(2‐methoxy‐ethoxy)ethoxy]ethoxy]ethyl]‐1,4 a‐dimethyl‐6‐methylene‐decalin‐1‐carboxamide]
fraction unbound [4]: 0.08
ARE specificity ratio, SR [1]: 13.3
chromatographic logD [5]: 1.3

C=C1CCC2[C@](C)(CO)[C@H](O)CC[C@@]2(C)[C@@H]1CCC1C(=O)OC[C@H]1O (stereo partly drawn) [Compound 11, (4S)‐3‐[2‐[(1R,5R,6R,8aS)‐6‐Hydroxy‐5‐(hydroxymethyl)‐5,8 a‐dimethyl‐2‐methylene‐decalin‐1‐yl]ethyl]‐4‐hydroxy‐tetrahydrofuran‐2‐one]
Anti-SARS-CoV-2 activity (in words) [6]: did not possess anti‐SARS‐CoV‐2 activities
